Test results taken from ChEMBL document CHEMBL3286331, “Design, synthesis and evaluation of novel quinazoline-2,4-dione derivatives as chitin synthase inhibitors and antifungal agents” (Bioorg Med Chem, 2014).
≈ marks a conversion by molar mass, not a printed value.

What was measured:
Candida albicans [1] = experiment: Antifungal activity against Candida albicans ATCC 76615 after 48 hrs by disc diffusion method; format: functional; conditions: ATCC 76615, 48 h
How it was run: (§1)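 Disc diffusion on modified Sabouraud-chloramphenicol agar (1% peptone, 2% glucose, […]), compounds as sterile-water stocks; fluconazole and polyoxin B positive controls; MIC (mg/L) recorded after 48 h at 37 °C.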

Cryptococcus neoformans = experiment: Antifungal activity against Cryptococcus neoformans after 48 hrs by disc diffusion method; format: functional; how it was run: as §1
Aspergillus flavus [2] = experiment: Antifungal activity against Aspergillus flavus after 48 hrs by disc diffusion method; format: functional; how it was run: as §1
Staphylococcus aureus [3] = experiment: Antibacterial activity against Staphylococcus aureus ATCC 25923 after overnight incubation by disc diffusion method; format: functional
How it was run: (§2)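 Agar disc diffusion on beef extract–peptone medium (1% peptone, 0.3% beef extract, 0.5% NaCl, […]), compounds dissolved in sterile water; streptomycin sulfate positive control; plates incubated overnight at 37 °C, then MIC recorded (mg/L).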

Bacillus spizizenii = experiment: Antibacterial activity against Bacillus subtilis ATCC 6633 after overnight incubation by disc diffusion method; format: functional; how it was run: as §2
Staphylococcus aureus [4] = experiment: Antibacterial activity against methicillin-resistant Staphylococcus aureus N315 after overnight incubation by disc diffusion method; format: functional
How it was run: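 Disc diffusion on beef extract-peptone agar (1% peptone, 0.3% beef extract, 0.5% NaCl, […]); compounds dissolved in sterile water; streptomycin sulfate positive control; plates incubated overnight at 37 °C, then MIC (mg/L) recorded.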

Bacillus = experiment: Antibacterial activity against Bacillus proteus after overnight incubation by disc diffusion method; format: functional; how it was run: as §2
Escherichia coli = experiment: Antibacterial activity against Escherichia coli JM 109 after overnight incubation by disc diffusion method; format: functional; how it was run: as §2
Pseudomonas aeruginosa = experiment: Antibacterial activity against Pseudomonas aeruginosa CR56 after overnight incubation by disc diffusion method; format: functional; how it was run: as §2
[5] = Inhibition of Saccharomyces cerevisiae CGMCC 2.145 chitin synthase assessed as UDP-GlcNAc conversion to chitin after 45 mins by ELISA
How it was run: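 Enzyme prepared from S. cerevisiae cells sonicated at 4 °C in 50 mM Tris–HCl pH 7.0 with protease inhibitors and PMSF; 55,000 g membrane pellet used. Wells hold UDP-GlcNAc plus 320 mM GlcNAc, compound in Tris buffer (final DMSO below 3%), 45 min at 37 °C. Chitin detected with HRP–wheat germ agglutinin, TMB read at 450 nm against a chitin standard curve; IC50 derived.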

Aspergillus flavus [6] = experiment: Ratio of polyoxin B MIC to compound MIC for Aspergillus flavus; format: functional
Aspergillus flavus [7] = experiment: Ratio of fluconazole MIC to compound MIC for Aspergillus flavus; format: functional
Candida albicans [8] = experiment: Ratio of fluconazole MIC to compound MIC for Candida albicans ATCC 76615; format: functional
Candida albicans [9] = experiment: Ratio of polyoxin B MIC to compound MIC for Candida albicans ATCC 76615; format: functional

Structure (SMILES)	MIC (Candida albicans [1])	MIC (Cryptococcus neoformans)	MIC (Aspergillus flavus [2])	MIC (Staphylococcus aureus [3])	MIC (Bacillus spizizenii)	MIC (Staphylococcus aureus [4])	MIC (Bacillus)	MIC (Escherichia coli)	MIC (Pseudomonas aeruginosa)	IC50 [5]	Ratio (Aspergillus flavus [6])	Ratio (Aspergillus flavus [7])	Ratio (Candida albicans [8])	Ratio (Candida albicans [9])
CN(CC(=O)Nc1ccccc1)CC(O)Cn1c(=O)c2ccccc2n(C)c1=O.Cl (configuration not stated)	32 mg/L	64 mg/L	> 512 mg/L	≥ 512 mg/L	≥ 512 mg/L	≥ 512 mg/L	≥ 512 mg/L	≥ 512 mg/L	≥ 512 mg/L	> 750 µM				
CN(CC(=O)NCc1ccccc1)CC(O)Cn1c(=O)c2ccccc2n(C)c1=O.Cl (configuration not stated)	32 mg/L	64 mg/L	32 mg/L	≥ 512 mg/L	≥ 512 mg/L	≥ 512 mg/L	≥ 512 mg/L	≥ 512 mg/L	≥ 512 mg/L	130 µM				
CN(CC(=O)Nc1ccc(C(F)(F)F)cc1)CC(O)Cn1c(=O)c2ccccc2n(C)c1=O.Cl (configuration not stated)	32 mg/L	32 mg/L	8 mg/L	≥ 512 mg/L	≥ 512 mg/L	≥ 512 mg/L	≥ 512 mg/L	≥ 512 mg/L	≥ 512 mg/L	110 µM				
CN(CC(=O)N(Cc1ccccc1)Cc1ccccc1)CC(O)Cn1c(=O)c2ccccc2n(C)c1=O.Cl (configuration not stated)	64 mg/L	2 mg/L	4 mg/L	≥ 512 mg/L	≥ 512 mg/L	≥ 512 mg/L	≥ 512 mg/L	≥ 512 mg/L	≥ 512 mg/L	160 µM	8	16		
CN(CC(=O)Nc1cccc([N+](=O)[O-])c1)CC(O)Cn1c(=O)c2ccccc2n(C)c1=O.Cl (configuration not stated)	4 mg/L	8 mg/L	4 mg/L	≥ 512 mg/L	≥ 512 mg/L	≥ 512 mg/L	≥ 512 mg/L	≥ 512 mg/L	≥ 512 mg/L	240 µM	8	16	8	4
CN(CC(=O)Nc1ccc(CC#N)cc1)CC(O)Cn1c(=O)c2ccccc2n(C)c1=O.Cl (configuration not stated)	4 mg/L	4 mg/L	8 mg/L	≥ 512 mg/L	≥ 512 mg/L	≥ 512 mg/L	≥ 512 mg/L	≥ 512 mg/L	≥ 512 mg/L	120 µM			8	4
CCCN(CCC)C(=O)CN(C)CC(O)Cn1c(=O)c2ccccc2n(C)c1=O.Cl (configuration not stated)	> 512 mg/L	16 mg/L	32 mg/L	≥ 512 mg/L	≥ 512 mg/L	≥ 512 mg/L	≥ 512 mg/L	≥ 512 mg/L	≥ 512 mg/L	390 µM				
CCN(CC)C(=O)CN(C)CC(O)Cn1c(=O)c2ccccc2n(C)c1=O.Cl (configuration not stated)	64 mg/L	16 mg/L	8 mg/L	≥ 512 mg/L	≥ 512 mg/L	≥ 512 mg/L	≥ 512 mg/L	≥ 512 mg/L	≥ 512 mg/L	340 µM				
COc1ccc(NC(=O)CN(C)CC(O)Cn2c(=O)c3ccccc3n(C)c2=O)cc1.Cl (configuration not stated)	16 mg/L	128 mg/L	16 mg/L	≥ 512 mg/L	≥ 512 mg/L	≥ 512 mg/L	≥ 512 mg/L	≥ 512 mg/L	≥ 512 mg/L	180 µM				
Cc1ccc(NC(=O)CN(C)CC(O)Cn2c(=O)c3ccccc3n(C)c2=O)cc1.Cl (configuration not stated)	32 mg/L	2 mg/L	32 mg/L	≥ 512 mg/L	≥ 512 mg/L	≥ 512 mg/L	≥ 512 mg/L	≥ 512 mg/L	≥ 512 mg/L	80 µM				
CN(CC(=O)N1CCCCC1)CC(O)Cn1c(=O)c2ccccc2n(C)c1=O.Cl (configuration not stated)	32 mg/L	512 mg/L		≥ 512 mg/L	≥ 512 mg/L	≥ 512 mg/L	≥ 512 mg/L	≥ 512 mg/L	≥ 512 mg/L	> 750 µM				
CN(CC(=O)NC(C)(C)C)CC(O)Cn1c(=O)c2ccccc2n(C)c1=O.Cl (configuration not stated)	> 512 mg/L	128 mg/L	64 mg/L	≥ 512 mg/L	≥ 512 mg/L	≥ 512 mg/L	≥ 512 mg/L	≥ 512 mg/L	≥ 512 mg/L	140 µM				
NC(=O)OC[C@H](O)[C@@H](O)[C@H](N)C(=O)N[C@H](C(=O)O)[C@H]1O[C@@H](n2cc(CO)c(=O)[nH]c2=O)[C@H](O)[C@@H]1O [POLYOXIN B]	16 mg/L (≈ 31.5 µM)	4 mg/L (≈ 7.88 µM)	32 mg/L (≈ 63.1 µM)							180 µM				
CN(CC(=O)Nc1ccc(Cl)cc1)CC(O)Cn1c(=O)c2ccccc2n(C)c1=O.Cl (configuration not stated)	16 mg/L	2 mg/L	128 mg/L	≥ 512 mg/L	≥ 512 mg/L	≥ 512 mg/L	≥ 512 mg/L	≥ 512 mg/L	≥ 512 mg/L	160 µM				
OC(Cn1cncn1)(Cn1cncn1)c1ccc(F)cc1F [FLUCONAZOLE]	32 mg/L (≈ 104 µM)	2 mg/L (≈ 6.53 µM)	64 mg/L (≈ 209 µM)											
CN(CC(=O)Nc1ccccc1[N+](=O)[O-])CC(O)Cn1c(=O)c2ccccc2n(C)c1=O.Cl (configuration not stated)	> 512 mg/L	32 mg/L	64 mg/L	≥ 512 mg/L	≥ 512 mg/L	≥ 512 mg/L	≥ 512 mg/L	≥ 512 mg/L	≥ 512 mg/L	210 µM				
CN(CC(=O)NCc1ccc(Cl)cc1)CC(O)Cn1c(=O)c2ccccc2n(C)c1=O.Cl (configuration not stated)	32 mg/L	64 mg/L	64 mg/L	≥ 512 mg/L	≥ 512 mg/L	≥ 512 mg/L	≥ 512 mg/L	≥ 512 mg/L	≥ 512 mg/L	> 750 µM				
CN[C@@H]1[C@H](O[C@H]2[C@H](O[C@H]3[C@H](O)[C@@H](O)[C@H](N=C(N)N)[C@@H](O)[C@@H]3N=C(N)N)O[C@@H](C)[C@]2(O)C=O)O[C@@H](CO)[C@H](O)[C@H]1O.CN[C@@H]1[C@H](O[C@H]2[C@H](O[C@H]3[C@H](O)[C@@H](O)[C@H](N=C(N)N)[C@@H](O)[C@@H]3N=C(N)N)O[C@@H](C)[C@]2(O)C=O)O[C@@H](CO)[C@H](O)[C@H]1O.O=S(=O)(O)O.O=S(=O)(O)O.O=S(=O)(O)O [STREPTOMYCIN SULFATE]				64 mg/L	64 mg/L	64 mg/L	64 mg/L	64 mg/L	64 mg/L					
COC(=O)c1ccccc1NC(=O)CN(C)CC(O)Cn1c(=O)c2ccccc2n(C)c1=O.Cl (configuration not stated)	32 mg/L	2 mg/L	4 mg/L	≥ 512 mg/L	≥ 512 mg/L	≥ 512 mg/L	≥ 512 mg/L	≥ 512 mg/L	≥ 512 mg/L	170 µM	8	16		
CN(CC(=O)N(C)c1ccccc1)CC(O)Cn1c(=O)c2ccccc2n(C)c1=O.Cl (configuration not stated)	64 mg/L	8 mg/L	256 mg/L	≥ 512 mg/L	≥ 512 mg/L	≥ 512 mg/L	≥ 512 mg/L	≥ 512 mg/L	≥ 512 mg/L	320 µM				
CN(CC(=O)Nc1ccc([N+](=O)[O-])cc1)CC(O)Cn1c(=O)c2ccccc2n(C)c1=O.Cl (configuration not stated)	> 512 mg/L	64 mg/L	64 mg/L	≥ 512 mg/L	≥ 512 mg/L	≥ 512 mg/L	≥ 512 mg/L	≥ 512 mg/L	≥ 512 mg/L	> 750 µM				
CN(CC(=O)Nc1ccccc1Cl)CC(O)Cn1c(=O)c2ccccc2n(C)c1=O.Cl (configuration not stated)	64 mg/L	2 mg/L	32 mg/L	≥ 512 mg/L	≥ 512 mg/L	≥ 512 mg/L	≥ 512 mg/L	≥ 512 mg/L	≥ 512 mg/L	260 µM				
